This note sets out measurements from ChEMBL document CHEMBL1140356, “Developing microcolin A analogs as biological probes” (Bioorg Med Chem Lett, 2005).

Test [1] concerns EL4. Nature of the test: Cytotoxicity against EL-4 cell line (mouse thymoma cells). In kind it is functional, cell-based. The procedure, abridged:
(§1)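 Growth-inhibition assay on cultured cells, reported as IC50. […] used primary mouse lymphocytes, either PMA/ionomycin-stimulated or in a mixed lymphocyte reaction. C2C12 are nontransformed mouse myoblasts. BAE are primary bovine aortic endothelial cells.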

Test [2] concerns P388. In words: Cytotoxicity against P-388 cell line (mouse T-cell leukemia cells). In kind it is functional, cell-based. The method, boiled down: as §1
Test [3] can be described thus: Cytotoxicity against C2C12 cell line (mouse myoblast cells). Type of test: functional, cell-based. The procedure, abridged: as §1
Test [4] deals with Jurkat. Nature of the test: Cytotoxicity against Jurkat cell line (human T-cell leukemia cells). Type of test: functional, cell-based. The method, boiled down: as §1
The species named for test [5] is Mus musculus. In words: Cytotoxicity against mouse mixed lymphocyte reaction. Type of test: functional. The method, boiled down:
as §1

In test [6] the test system is EL4. In words: Cytotoxicity against mouse thymoma cells (EL-4 cell lines). In kind it is functional, cell-based. The procedure, abridged: as §1
Test [7] can be described thus: Cytotoxicity against mouse PMA ionomycin-stimulated lymphocytes. Type of test: functional. The method, boiled down:
as §1

Test [8] is described as follows: Cytotoxicity against BAE cell line (bovine aortic endothelial cells). In kind it is functional, cell-based. To be noted: Bos taurus. The method, boiled down: as §1
For test [9], the system named is N1E-115. In words: Cytotoxicity against N1E-115 cell line (mouse neuroblastoma cells). Type of test: functional, cell-based. The method, boiled down: as §1
The subject of test [10] is EL4. In words: Cytotoxicity against EL-4 cell line (mouse thymoma). Type of test: functional, cell-based. The procedure, abridged: (§2)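 Cell proliferation inhibition measured in cultured cells; value reported as IC50.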
Test [11] relates to P388. In words: Cytotoxicity against P-388 cell line (mouse T-cell leukemia). In kind it is functional, cell-based. The method, boiled down: as §2

A word on the IC50: it is the concentration at which inhibition is half-maximal. Read a low IC50 as inhibition by little substance. As to `CCCCCCCC(=O)N(C)[C@@H](CC(C)C)C(=O)N[C@H](C(=O)N(C)[C@H](C(=O)N1CCC[C@H]1C(=O)N1C(=O)C=C[C@@H]1C)C(C)C)C(C)OC(C)=O` (some centres undefined), the half-maximal inhibitory concentration (IC50) in [1] came out at 6000 nM; in [2], 5000 nM.

Take `CCCCCCCC(=O)N(C)[C@@H](CC(C)C)C(=O)N[C@H](C(=O)N(C)[C@H](C(=O)N1C[C@@H](O)C[C@H]1C(=O)N1C(=O)C=C[C@H]1C)C(C)C)C(C)OC(C)=O` (some centres undefined): the IC50 in test [1] was 6000 nM; in [2] it was 7000 nM.

Take `CCCCCCCC(=O)N(C)[C@@H](CC(C)C)C(=O)N[C@H](C(=O)N(C)[C@H](C(=O)N1C[C@@H](O)C[C@H]1C(=O)N1C(=O)C=C[C@@H]1C)C(C)C)C(C)OC(C)=O` (some centres undefined): the half-maximal inhibitory concentration (IC50) in test [3] is 43.4 nM; in test [4], 39.4 nM; in test [5], 32.8 nM; in test [2], 66.7 nM; in test [6], 45.6 nM; in [7], 30.3 nM. Also, the 50% inhibitory concentration (IC50) in [8] amounted to 36.7 nM; in test [9], 35.9 nM.

With `CC(=O)OC(C)[C@H](NC(=O)[C@H](CC(C)C)N(C)C(=O)CCOCCOCCOCCOCCNC(=O)CCCC[C@@H]1SC[C@@H]2NC(=O)N[C@@H]21)C(=O)N(C)[C@H](C(=O)N1C[C@@H](O)C[C@H]1C(=O)N1C(=O)C=C[C@@H]1C)C(C)C` (some centres undefined), the 50% inhibitory concentration (IC50) in test [10] and in test [11] was 10000 nM throughout.
